Results on 2 molecules are retold here after ChEMBL document CHEMBL5696442, “Discovery of type II inhibitors of TGFβ-activated kinase 1 (TAK1) and mitogen-activated protein kinase kinase kinase kinase 2 (MAP4K2)” (J Med Chem, 2015).

For assay [1], the target named is Tyrosine-protein kinase Fyn (Homo sapiens) (UniProt P06241). Description: Inhibition of FYN ACT labeling site in human A-375 cells at 5 uM by KiNativ Profiling analysis relative to control. The class given is cell-based.
In assay [2] the target is Mitogen-activated protein kinase 7 (Homo sapiens) (UniProt Q13164). Description: Inhibition of Erk5 Lys2 labeling site in human A-375 cells at 5 uM by KiNativ Profiling analysis relative to control. The format is cell-based. The method, boiled down: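 Live A375 melanoma cells were treated with compound at 0.5 or 5 μM, then lysed. Lysates were labeled with a lysine-reactive ATP or ADP-biotin probe. The read-out was protection of each kinase probe-labeling site from labeling, relative to control.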

For assay [3], the target named is T1, Serine/threonine-protein kinase NLK (Homo sapiens) (UniProt Q9UBE8).
T1 sequence (whole entry): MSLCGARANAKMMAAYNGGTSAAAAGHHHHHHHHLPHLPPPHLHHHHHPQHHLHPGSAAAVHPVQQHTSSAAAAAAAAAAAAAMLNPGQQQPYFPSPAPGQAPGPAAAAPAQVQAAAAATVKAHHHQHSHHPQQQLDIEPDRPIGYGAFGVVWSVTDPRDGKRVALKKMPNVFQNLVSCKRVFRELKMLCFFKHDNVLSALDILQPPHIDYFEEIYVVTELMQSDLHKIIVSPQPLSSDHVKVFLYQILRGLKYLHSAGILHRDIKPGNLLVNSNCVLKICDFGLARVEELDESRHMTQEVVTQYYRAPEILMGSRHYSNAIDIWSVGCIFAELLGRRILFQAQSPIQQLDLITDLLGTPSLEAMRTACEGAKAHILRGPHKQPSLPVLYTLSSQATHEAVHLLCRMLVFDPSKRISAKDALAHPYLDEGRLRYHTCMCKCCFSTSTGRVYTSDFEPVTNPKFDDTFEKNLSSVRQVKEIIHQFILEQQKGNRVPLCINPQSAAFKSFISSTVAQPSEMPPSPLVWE
The assay can be described thus: Inhibition of NLK Lys2 labeling site in human A-375 cells at 5 uM by KiNativ Profiling analysis relative to control. The class given is cell-based.

The target of assay [4] is Phosphatidylinositol 3-kinase catalytic subunit type 3 (Homo sapiens) (UniProt Q8NEB9). The assay can be described thus: Inhibition of PIK3C3 ATP labeling site in human A-375 cells at 5 uM by KiNativ Profiling analysis relative to control. The format is cell-based.
The target of assay [5] is T2, Serine/threonine-protein kinase TBK1 (Homo sapiens) (UniProt Q9UHD2).
T2 sequence (whole entry): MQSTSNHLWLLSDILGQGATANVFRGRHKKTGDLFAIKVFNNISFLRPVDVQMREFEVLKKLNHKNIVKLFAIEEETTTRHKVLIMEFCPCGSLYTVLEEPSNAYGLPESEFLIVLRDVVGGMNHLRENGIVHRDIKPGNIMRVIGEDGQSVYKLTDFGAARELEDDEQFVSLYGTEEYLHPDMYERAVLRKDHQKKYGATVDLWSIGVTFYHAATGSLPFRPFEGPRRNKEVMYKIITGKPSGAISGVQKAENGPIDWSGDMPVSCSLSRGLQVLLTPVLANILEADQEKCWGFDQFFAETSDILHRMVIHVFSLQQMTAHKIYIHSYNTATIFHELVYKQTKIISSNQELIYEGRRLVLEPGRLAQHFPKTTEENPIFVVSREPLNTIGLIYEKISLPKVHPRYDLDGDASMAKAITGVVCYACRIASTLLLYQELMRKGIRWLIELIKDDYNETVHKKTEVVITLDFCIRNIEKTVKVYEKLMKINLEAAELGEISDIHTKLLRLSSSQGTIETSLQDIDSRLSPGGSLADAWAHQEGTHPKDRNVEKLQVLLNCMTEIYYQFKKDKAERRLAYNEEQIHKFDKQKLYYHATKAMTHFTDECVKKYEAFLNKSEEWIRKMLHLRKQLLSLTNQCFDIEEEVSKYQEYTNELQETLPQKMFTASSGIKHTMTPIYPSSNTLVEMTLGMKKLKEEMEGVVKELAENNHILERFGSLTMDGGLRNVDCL
The assay can be described thus: Inhibition of TBK1 Lys1 labeling site in human A-375 cells at 5 uM by KiNativ Profiling analysis relative to control. The format is cell-based.

For assay [6], the target named is Serine/threonine-protein kinase WNK3 (Homo sapiens) (UniProt Q9BYP7). Description: Inhibition of Wnk3 Lys2 labeling site in human A-375 cells at 5 uM by KiNativ Profiling analysis relative to control. The class given is cell-based.
In assay [7] the target is Cyclin-dependent kinase 4 (Homo sapiens) (UniProt P11802). Description: Inhibition of CDK4 Lys2 labeling site in human A-375 cells at 0.5 uM by KiNativ Profiling analysis relative to control. The class given is cell-based. In a few lines:
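Live A375 melanoma cells were treated with compound at 5 or 0.5 μM. The cells were then lysed, and the lysates were labeled with a lysine-reactive ATP or ADP-biotin acyl probe (KiNativ). Inhibition is the compound's protection of each kinase labeling-site peptide from probe labeling, relative to untreated control.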

Assay [8] concerns the target Receptor tyrosine-protein kinase erbB-3 (Homo sapiens) (UniProt P21860). The assay can be described thus: Inhibition of HER3/ErbB3 ACT labeling site in human A-375 cells at 0.5 uM by KiNativ Profiling analysis relative to control. The format is cell-based.
The target in assay [9] is Dual specificity mitogen-activated protein kinase kinase 1 (Homo sapiens) (UniProt Q02750). Description: Inhibition of MAP2K1 Lys1 labeling site in human A-375 cells at 0.5 uM by KiNativ Profiling analysis relative to control. The class given is cell-based.
Assay [10] has as its target Serine/threonine-protein kinase MRCK beta (Homo sapiens) (UniProt Q9Y5S2). Description: Inhibition of MRCKb in human A-375 cells at 0.5 uM by KiNativ Profiling analysis relative to control. The class given is cell-based.
Assay [11] deals with Serine/threonine-protein kinase Nek7 (Homo sapiens) (UniProt Q8TDX7). The assay can be described thus: Inhibition of NEK7 Lys2 labeling site in human A-375 cells at 0.5 uM by KiNativ Profiling analysis relative to control. The class given is cell-based.
In assay [12] the target is 5'-AMP-activated protein kinase catalytic subunit alpha-1 (Homo sapiens) (UniProt Q13131). Description: Inhibition of AMPKa1 Lys1 labeling site in human A-375 cells at 0.05 uM by KiNativ Profiling analysis relative to control. The class given is cell-based.
The target of assay [13] is Casein kinase II subunit alpha (Homo sapiens) (UniProt P68400). Description: Inhibition of CK2a1 Protein Kinase Domain in human A-375 cells at 0.05 uM by KiNativ Profiling analysis relative to control. The format is cell-based.
Assay [14] has as its target Serine/threonine-protein kinase MARK2 (Homo sapiens) (UniProt Q7KZI7). The assay can be described thus: Inhibition of MARK2 Lys2 labeling site harbouring FIVHRDLKAENLLLDADMNIK in human A-375 cells at 0.05 uM by KiNativ Profiling analysis relative to control. The format is cell-based.
Assay [15] deals with Serine/threonine-protein kinase 38-like (Homo sapiens) (UniProt Q9Y2H1). Description: Inhibition of NDR2 Lys2 labeling site in human A-375 cells at 0.05 uM by KiNativ Profiling analysis relative to control. The class given is cell-based.
Assay [16] in a line: Inhibition of p70S6K ATP Loop labeling site harbouring GGYGKVFQVR in human A-375 cells at 0.05 uM by KiNativ Profiling analysis relative to control. To be noted: condition cancer.

Serine/threonine-protein kinase WNK3 (Homo sapiens), sequence (Q9BYP7 whole entry): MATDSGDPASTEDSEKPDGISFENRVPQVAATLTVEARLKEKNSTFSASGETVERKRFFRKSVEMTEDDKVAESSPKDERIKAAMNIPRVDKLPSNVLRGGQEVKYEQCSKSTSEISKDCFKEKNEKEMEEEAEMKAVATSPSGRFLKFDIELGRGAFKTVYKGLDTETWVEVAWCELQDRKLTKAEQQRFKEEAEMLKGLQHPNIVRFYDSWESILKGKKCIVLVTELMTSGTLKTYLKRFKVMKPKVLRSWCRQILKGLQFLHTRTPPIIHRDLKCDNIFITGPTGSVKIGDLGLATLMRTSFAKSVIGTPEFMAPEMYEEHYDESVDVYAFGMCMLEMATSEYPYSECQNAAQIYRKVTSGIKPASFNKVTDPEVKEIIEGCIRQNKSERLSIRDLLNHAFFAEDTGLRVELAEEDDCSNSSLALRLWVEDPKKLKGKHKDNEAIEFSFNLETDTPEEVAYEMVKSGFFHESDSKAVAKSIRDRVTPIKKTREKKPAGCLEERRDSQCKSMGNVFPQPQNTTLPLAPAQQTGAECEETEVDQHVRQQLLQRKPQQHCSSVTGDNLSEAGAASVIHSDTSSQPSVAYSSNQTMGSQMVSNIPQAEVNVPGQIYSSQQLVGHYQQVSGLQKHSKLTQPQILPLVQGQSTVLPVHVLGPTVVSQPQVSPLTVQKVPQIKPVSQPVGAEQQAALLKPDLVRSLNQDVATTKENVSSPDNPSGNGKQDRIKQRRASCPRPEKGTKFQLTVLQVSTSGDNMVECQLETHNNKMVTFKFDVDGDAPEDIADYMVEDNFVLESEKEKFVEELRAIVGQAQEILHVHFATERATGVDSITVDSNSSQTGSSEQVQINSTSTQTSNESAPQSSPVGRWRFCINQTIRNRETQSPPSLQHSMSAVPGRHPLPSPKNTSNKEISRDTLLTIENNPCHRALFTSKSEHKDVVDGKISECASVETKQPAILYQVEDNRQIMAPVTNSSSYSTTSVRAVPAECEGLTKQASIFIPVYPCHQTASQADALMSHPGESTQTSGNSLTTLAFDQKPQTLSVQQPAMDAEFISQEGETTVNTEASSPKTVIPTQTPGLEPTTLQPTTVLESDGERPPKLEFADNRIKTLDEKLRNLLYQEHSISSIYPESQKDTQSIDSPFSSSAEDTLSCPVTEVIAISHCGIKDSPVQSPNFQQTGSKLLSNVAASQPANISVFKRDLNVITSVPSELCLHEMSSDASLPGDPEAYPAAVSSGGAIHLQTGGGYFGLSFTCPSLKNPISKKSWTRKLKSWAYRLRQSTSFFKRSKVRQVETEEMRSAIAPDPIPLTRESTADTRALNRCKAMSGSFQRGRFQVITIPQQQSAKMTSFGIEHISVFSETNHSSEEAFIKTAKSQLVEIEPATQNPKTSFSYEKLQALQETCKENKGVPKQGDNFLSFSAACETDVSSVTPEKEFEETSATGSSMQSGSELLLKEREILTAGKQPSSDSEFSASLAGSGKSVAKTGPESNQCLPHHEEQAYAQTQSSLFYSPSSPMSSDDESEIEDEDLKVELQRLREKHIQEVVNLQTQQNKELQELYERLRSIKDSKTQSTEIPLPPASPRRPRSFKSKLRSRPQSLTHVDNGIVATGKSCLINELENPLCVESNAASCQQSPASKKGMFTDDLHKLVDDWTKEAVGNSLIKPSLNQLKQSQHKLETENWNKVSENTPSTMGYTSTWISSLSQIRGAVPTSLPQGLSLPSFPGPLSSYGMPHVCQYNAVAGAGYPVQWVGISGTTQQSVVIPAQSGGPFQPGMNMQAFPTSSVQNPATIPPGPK
Serine/threonine-protein kinase MRCK beta (Homo sapiens), sequence (Q9Y5S2 whole entry): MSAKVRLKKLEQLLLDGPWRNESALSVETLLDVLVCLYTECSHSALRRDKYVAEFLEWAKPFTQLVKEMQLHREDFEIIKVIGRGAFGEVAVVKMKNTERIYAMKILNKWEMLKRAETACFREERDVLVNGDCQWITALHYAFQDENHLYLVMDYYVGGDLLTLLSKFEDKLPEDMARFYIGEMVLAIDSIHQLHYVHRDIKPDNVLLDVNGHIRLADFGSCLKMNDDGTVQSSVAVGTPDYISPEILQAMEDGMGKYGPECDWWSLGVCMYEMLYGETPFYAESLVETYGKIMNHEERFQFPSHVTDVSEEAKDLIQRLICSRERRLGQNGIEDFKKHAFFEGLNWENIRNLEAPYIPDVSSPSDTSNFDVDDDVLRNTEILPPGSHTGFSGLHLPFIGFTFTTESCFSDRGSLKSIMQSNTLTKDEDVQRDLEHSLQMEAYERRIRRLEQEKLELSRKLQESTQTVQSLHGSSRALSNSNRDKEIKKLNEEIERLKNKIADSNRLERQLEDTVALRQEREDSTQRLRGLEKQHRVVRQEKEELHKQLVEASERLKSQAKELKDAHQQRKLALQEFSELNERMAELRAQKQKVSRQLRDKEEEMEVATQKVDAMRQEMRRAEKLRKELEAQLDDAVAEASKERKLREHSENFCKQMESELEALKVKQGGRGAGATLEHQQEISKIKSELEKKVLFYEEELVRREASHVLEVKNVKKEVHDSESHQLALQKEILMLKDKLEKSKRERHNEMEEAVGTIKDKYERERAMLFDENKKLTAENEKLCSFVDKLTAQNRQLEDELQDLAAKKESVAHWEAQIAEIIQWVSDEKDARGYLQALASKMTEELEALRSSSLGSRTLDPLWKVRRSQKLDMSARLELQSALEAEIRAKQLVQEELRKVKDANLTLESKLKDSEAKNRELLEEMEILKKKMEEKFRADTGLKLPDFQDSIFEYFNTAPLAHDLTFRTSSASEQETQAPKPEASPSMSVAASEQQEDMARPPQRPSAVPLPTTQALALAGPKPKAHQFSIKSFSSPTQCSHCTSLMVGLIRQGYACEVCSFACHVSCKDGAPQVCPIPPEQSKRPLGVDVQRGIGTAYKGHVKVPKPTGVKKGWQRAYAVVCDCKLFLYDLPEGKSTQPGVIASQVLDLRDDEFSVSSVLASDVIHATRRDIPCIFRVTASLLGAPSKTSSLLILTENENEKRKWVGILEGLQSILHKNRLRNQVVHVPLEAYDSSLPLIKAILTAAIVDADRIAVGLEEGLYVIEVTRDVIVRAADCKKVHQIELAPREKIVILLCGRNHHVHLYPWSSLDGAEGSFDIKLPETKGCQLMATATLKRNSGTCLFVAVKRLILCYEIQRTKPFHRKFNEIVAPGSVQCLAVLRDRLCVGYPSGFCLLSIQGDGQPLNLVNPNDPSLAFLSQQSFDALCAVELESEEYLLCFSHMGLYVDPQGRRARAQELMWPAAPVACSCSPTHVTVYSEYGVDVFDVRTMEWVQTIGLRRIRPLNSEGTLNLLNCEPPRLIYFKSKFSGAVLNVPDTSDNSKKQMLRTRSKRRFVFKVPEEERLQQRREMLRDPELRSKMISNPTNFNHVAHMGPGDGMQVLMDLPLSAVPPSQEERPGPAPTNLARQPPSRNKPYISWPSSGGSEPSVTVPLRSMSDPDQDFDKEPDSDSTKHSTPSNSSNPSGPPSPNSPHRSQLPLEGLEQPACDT
Phosphatidylinositol 3-kinase catalytic subunit type 3 (Homo sapiens), sequence (Q8NEB9 whole entry): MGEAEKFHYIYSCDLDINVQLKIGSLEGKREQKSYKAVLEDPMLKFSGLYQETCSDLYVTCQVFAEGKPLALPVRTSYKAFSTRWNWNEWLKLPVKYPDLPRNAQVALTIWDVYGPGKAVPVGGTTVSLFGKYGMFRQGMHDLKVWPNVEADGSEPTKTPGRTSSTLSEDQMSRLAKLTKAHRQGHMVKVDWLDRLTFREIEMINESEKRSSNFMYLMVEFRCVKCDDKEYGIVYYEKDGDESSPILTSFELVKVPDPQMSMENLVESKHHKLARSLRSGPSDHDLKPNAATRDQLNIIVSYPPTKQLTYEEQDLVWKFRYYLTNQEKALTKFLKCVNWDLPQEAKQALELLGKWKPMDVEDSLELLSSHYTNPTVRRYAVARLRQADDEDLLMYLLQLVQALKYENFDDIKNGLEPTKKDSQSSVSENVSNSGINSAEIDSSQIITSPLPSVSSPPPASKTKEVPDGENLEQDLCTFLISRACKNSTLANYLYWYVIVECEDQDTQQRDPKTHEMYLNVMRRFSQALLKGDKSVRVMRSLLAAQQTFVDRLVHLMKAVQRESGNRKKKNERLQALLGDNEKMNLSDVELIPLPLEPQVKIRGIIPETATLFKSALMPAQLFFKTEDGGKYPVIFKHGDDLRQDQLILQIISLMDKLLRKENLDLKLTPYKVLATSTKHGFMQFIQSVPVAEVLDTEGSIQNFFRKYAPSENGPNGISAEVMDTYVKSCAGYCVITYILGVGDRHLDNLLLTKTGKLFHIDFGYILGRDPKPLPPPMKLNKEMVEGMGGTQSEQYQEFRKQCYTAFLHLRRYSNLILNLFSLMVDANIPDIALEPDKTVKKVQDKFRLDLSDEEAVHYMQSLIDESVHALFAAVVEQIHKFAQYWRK
Tyrosine-protein kinase Fyn (Homo sapiens), sequence (P06241 2-537 limits assumed): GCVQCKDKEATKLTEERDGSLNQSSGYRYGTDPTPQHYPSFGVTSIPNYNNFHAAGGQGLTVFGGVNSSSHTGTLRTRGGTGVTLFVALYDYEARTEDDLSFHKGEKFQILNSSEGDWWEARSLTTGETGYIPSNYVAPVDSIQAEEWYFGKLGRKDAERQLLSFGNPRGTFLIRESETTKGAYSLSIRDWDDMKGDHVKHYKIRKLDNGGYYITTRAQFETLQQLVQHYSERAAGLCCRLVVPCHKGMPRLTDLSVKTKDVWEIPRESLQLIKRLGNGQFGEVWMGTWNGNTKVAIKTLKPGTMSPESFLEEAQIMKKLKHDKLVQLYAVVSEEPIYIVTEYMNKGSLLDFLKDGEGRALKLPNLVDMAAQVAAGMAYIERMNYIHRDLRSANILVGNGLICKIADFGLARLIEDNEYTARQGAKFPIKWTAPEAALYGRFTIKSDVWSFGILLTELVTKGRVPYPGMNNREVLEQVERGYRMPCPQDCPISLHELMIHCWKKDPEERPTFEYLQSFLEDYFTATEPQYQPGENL

Consider `CCN1CCN(Cc2ccc(NC(=O)c3ccc(C)c(/C=C/c4cnc5[nH]ccc5c4OC)c3)cc2C(F)(F)F)CC1`, for which the inhibition – broadly, the drop in the measured response relative to a control, in per cent – in assay [1] was greater than 99%; in assay [2] it was 8.7%; in assay [3], 66.6%; in [4], 35.1%; in assay [5], 42.7%; in [6], 14.3%. The inhibition turned out to be 9.2% in [7]; 12.2% in assay [8]; 4.4% in [9]; 7.3% in [10]; 10.7% in [11]; 7.4% in assay [12]. The inhibition in assay [13] stood at 11.4%; in assay [14], 14.2%; in assay [15], 11.6%. In assay [16], the inhibition at 0.05 µM is -14.4%.

As for `CCN1CCN(Cc2ccc(NC(=O)c3ccc(C)c(Oc4ccnc5[nH]ccc45)c3)cc2C(F)(F)F)CC1`, the inhibition in assay [1] was 89.6%; in assay [2], 7.8%; in assay [3] it was 18.9%; in [4] it was 40.5%; in assay [5], 13.2%; in [6], -5.5%. The inhibition is 5.7% in [7]; 5.1% in [8]; -3.5% in assay [9]; -3% in assay [10]; 7.8% in assay [11]; 13.4% in [12]. Further, the inhibition in assay [13] was -4.1%; in assay [14], 11.3%; in [15], 14.8%. In [16], the inhibition at 0.05 µM came to 18.9%.
